Our source for the IC50, Activity and inhibition values is ChEMBL document CHEMBL5252537, “Usnic Acid Benzylidene Analogues as Potent Mechanistic Target of Rapamycin Inhibitors for the Control of Breast Malignancies” (J Nat Prod, 2017).

In data set [1] the test system is MDA-MB-231. Description: Antiproliferative activity against human MDA-MB-231 cells incubated for 72 hrs by MTT assay. Type of data set: functional, cell-based. The following applies: MDA-MB-231, 72 h. The gist of the method: (§1)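 Cells seeded at 5 × 10^3/well and allowed to attach overnight, then washed with PBS. Compound diluted from 10 mM DMSO stock into medium (100 ng/mL HGF added for c-Met-expressing cells), in triplicate, 72 h at 37 °C. MTT added for 4 h, formazan dissolved in DMSO, absorbance read at 570 nm. Cell numbers taken from a standard curve; IC50 calculated.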

In the next data set the test system is T47D. As to the kind of experiment: Induction of autophagy in human T47D cells assessed as autophagic vacuoles by microscopic analysis. It counts as functional, cell-based. A digest of the protocol: (§2)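 Cells of each line treated with compound and examined by light microscopy for autophagic vacuoles, compared with control cells.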
For data set [2], the system named is MCF7. As to the kind of experiment: Inhibition of colony formation in human MCF7 cells at 0.2 uM incubated for 8 days by inverted phase contrast microscopic analysis. The settings on record: MCF7, 192 h, time 8 day. It counts as functional. The gist of the method: (§3)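 Soft agar assay: 5 × 10^3 MCF-7 cells per well in a cell/agar matrix layered over a base agar layer. Overlaid with 10% serum medium containing 0.2 or 0.6 μM compound, or DMSO. Colonies photographed under inverted phase-contrast microscopy after 8 days. Matrix then solubilized, MTT added (4 h, 37 °C), detergent added, A570 read. Growth normalized to DMSO.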

Data set [3] concerns MDA-MB-231. Description: Anti-invasive activity in human MDA-MB-231 cells after 24 hrs […]. The settings on record: MDA-MB-231, 24 h. It counts as functional, cell-based.
A further data set has as its system SK-BR-3. Description: Antiproliferative activity against human SK-BR-3 cells incubated for 72 hrs by MTT assay. It counts as functional, cell-based. The settings on record: SK-BR-3, 72 h. A digest of the protocol: as §1
The subject of data set [4] is MCF7. As to the kind of experiment: Inhibition of colony formation in human MCF7 cells at 0.6 uM incubated for 8 days by inverted phase contrast microscopic analysis. Type of data set: functional. The settings on record: MCF7, 192 h, time 8 day. A digest of the protocol:
as §3

A further data set deals with BT-474. As to the kind of experiment: Antiproliferative activity against human BT-474 cells incubated for 72 hrs by MTT assay. The following applies: BT-474, 72 h. It counts as functional, cell-based. A digest of the protocol: as §1
The target of data set [5] is Serine/threonine-protein kinase mTOR (Homo sapiens) (UniProt P42345). Description: Inhibition of mTOR in human MDA-MB-231 cells assessed as reduction in phosphorylated 4E-BP1 level at 0.25 to 0.5 uM by Western blot analysis. The settings on record: dose 0.25-0.5 µM. It counts as cell-based. A digest of the protocol:
(§4)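 Cells seeded at 5 × 10^5 per 100 mm dish and allowed to attach overnight. Treated with compound or DMSO for 72 h (HGF 100 ng/mL added for MDA-MB-231). Lysed in RIPA buffer with protease inhibitors. 30 μg protein run on SDS-PAGE, transferred to PVDF, blocked in 5% BSA/TBST. Primary antibodies overnight at 4 °C, HRP secondary antibodies, chemiluminescent detection.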

A further data set has as its system MCF-10A. As to the kind of experiment: Cytotoxicity against human MCF-10A cells at 6 times of IC50 incubated for 24 hrs by MTT assay. Type of data set: toxicity, cell-based. The gist of the method:
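MCF-10A cells seeded at 3 × 10^4/well and allowed to attach overnight. Treated with compound in serum-free medium, in triplicate, for 24 h; vehicle wells got the maximum DMSO amount. Doxorubicin (10 μM) was the positive control. MTT for 4 h, formazan dissolved in DMSO, A570 blank-subtracted. Cell numbers from a standard curve; viability expressed versus DMSO wells.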

The target of data set [6] is Serine/threonine-protein kinase mTOR (Homo sapiens) (UniProt P42345). Description: In vivo inhibition of mTOR in human MDA-MB-231/GFP cells xenografted in athymic nude mouse assessed as downregulation of phosphorylated S6K level at 10 mg/kg, ip.
The target is the same in data set [7]. Description: Inhibition of mTOR in human […] cells assessed as reduction in phosphorylated 4E-BP1 level at 0.25 to 0.5 uM by Western blot analysis. The following applies: MCF7, dose 0.25-0.5 µM. It counts as cell-based. A digest of the protocol:
as §4

Data set [8] has as its system MCF7. As to the kind of experiment: Antiproliferative activity against human MCF7 cells incubated for 72 hrs by MTT assay. Type of data set: functional, cell-based. The following applies: MCF7, 72 h. The gist of the method: as §1
In the next data set the target is mTORC2 (Homo sapiens) (UniProt P42345+Q6R327+Q9BVC4+Q9BPZ7). Description: Inhibition of mTORC2 in human MDA-MB-231 cells assessed as reduction in Akt phosphorylation at Ser473 residue at 0.25 to 0.5 uM by Western blot analysis. It counts as cell-based. The settings on record: dose 0.25-0.5 µM. A digest of the protocol: as §4
For data set [9], the system named is MCF7. Description: Induction of autophagy in human MCF7 cells assessed as autophagic vacuoles by microscopic analysis. It counts as functional, cell-based. The gist of the method: as §2
Data set [10] deals with Serine/threonine-protein kinase mTOR (Homo sapiens) (UniProt P42345). As to the kind of experiment: In vivo inhibition of mTOR in human MCF7 cells xenografted in athymic nude mouse assessed as downregulation of phosphorylated 4E-BP1 level at 10 mg/kg, ip.
Data set [11] concerns MCF7. As to the kind of experiment: Inhibition of colony formation in human MCF7 cells assessed as reduction in colony diameter at 0.6 uM incubated for 8 days by inverted phase contrast microscopic analysis (reference value: 50 micrometer). The settings on record: time 8 day. It counts as functional. The gist of the method:
as §3

Structures are written as SMILES. pIC50: −log10 of the molar value. Active and inactive are the calls of the source. The rule behind the calls is not given here.

For `CC(=O)C1=C(O)C=C2Oc3c(C(=O)/C=C/c4ccc(OC(F)(F)F)cc4)c(O)c(C)c(O)c3[C@]2(C)C1=O`, the negative logarithm of the IC50 (pIC50) is 6.49 in the data set with MDA-MB-231 [1]; 6.38 in the data set on MDA-MB-231 [3]; 6.40 in the data set on SK-BR-3; 6.41 with BT-474; 6.55 in the data set with MCF7 [8]. Besides, the result with T47D and in the data set on MCF7 [9] was Active. Testing at 0.2 µM in the data set on MCF7 [2] gave an inhibition of 22.9%. Testing at 0.6 µM with MCF7 [4] gave an inhibition of 75.3%. Also, the inhibition entry (in data set [5]; in [6]; in data set [7]; at mTORC2 (Homo sapiens); in data set [10]) was “Active” each time. Besides, the Activity result with MCF-10A was “Non-Toxic”; with MCF7 [11], 122 um.
